Compounds with a hit are over-represented: about 2.1% of the library has one in this group of screens.
IEC-6 tox: IEC-6 cytotoxicity, counter-screen for KLF5 inhibitors; luminescence viability; inhibition, % at 5 µM; 290,000 tested, 0.78% active; AID 1825
bCat nuc transl: alters nuclear translocation of beta-catenin in HeLa cells; immunofluorescence imaging; nuclear translocation activity, % at 5 µM; 190,000 tested, 0.3% active; AID 1665;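 active means nuclear translocation activity above 50% at 5 µM, with a well cell count of 50 or more; inconclusive means wells under 50 cells across six images, flagged as toxic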;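 further: per-cell ratio of nuclear to cytoplasmic median beta-catenin stain intensity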
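Test system: human HeLa cell line; Doses: 5 µM primary, 0.02–20 µM confirmation; Incubation: 24 h compound exposure, 37°C; Detection: beta-catenin immunofluorescence imaging with DAPI; Read-out: beta-catenin nuclear/cytoplasmic ratio, % activation.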
Ba/F3 V617F tox: reduce viability of Ba/F3 cells dependent on JAK2V617F | inhibition, % at 5.6 µM | Ba/F3 EpoR-JAK2V617F viability, ATP luminescence | 220,000 tested, 1.1% active;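 active means inhibition above the campaign mean plus 3 SD over all tested compounds, cut at about 24% in these data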;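 further: cytokine-independent growth of Ba/F3 cells driven by EpoR plus mutant JAK2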
BaF3 tox: reduces parental Ba/F3 cell viability, JAK2V617F counter-screen | inhibition, % at 5.6 µM | CellTiter-Glo ATP luminescence | 220,000 tested, 1.1% active;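 active means inhibition above a per-campaign cutoff, the mean inhibition of all tested compounds plus 3 SD, cut at about 27% in these data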
KLF5 inhibitor: suppresses KLF5 promoter-driven expression. DLD-1 KLF5 promoter-luciferase reporter, luminescence. inhibition, % at 5 µM. 290,000 tested, 0.23% active. AID 1700;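 active means inhibition above a per-plate limit of that plate's mean compound inhibition plus 3 SD, cut at about 60% in these data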;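 further: higher means less KLF5 promoter-driven luciferase light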
MT stabilizer: microtubule stabilization, imaging screen; HeLa tubulin immunostaining HCS, 24 h; share of cells brighter than vehicle mean+2SD; % tubulin-high responders, % at 10 µM; 200,000 tested, 0.83% active; AID 2205;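 active means plate Z-score above 3 for both tubulin-high and condensed-nucleus cell shares, with cell loss under 80%, at 10 µM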;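 further: anti alpha tubulin signal scored within the nucleus-defined area of each cell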
IEC-6 cytotox cf: confirmation of cytotoxic compounds in rat IEC-6 intestinal epithelial cells | IEC-6 rat intestinal epithelial viability, luminescence | inhibition, % at 5 µM | 1,900 tested, 63% active | AID 1907 | shares compounds with IEC-6 tox
Numbers stand for hits; – = inactive; ? = inconclusive; · = no result given. Unless noted, no stated cut-off is given here; in the data, active means inhibition above about 22%; inactive means the rest.

SMILES	IEC-6 tox	bCat nuc transl	Ba/F3 V617F tox	BaF3 tox	KLF5 inhibitor	MT stabilizer	IEC-6 cytotox cf
CC(=O)Nc1ccc(OC(=O)N(C)C)cc1	–	–	–	–	–	–	·
Cn1c(=O)c2c(nc(N/N=C/c3c(O)n(-c4ccccc4)c(=S)[nH]c3=O)n2C)n(C)c1=O	–	–	–	–	–	–	·
COC1C(OC(=O)c2ccc(C)[nH]2)C(O)C(Oc2ccc3c(O)c(NC(=O)c4ccc(O)c(CC=C(C)C)c4)c(=O)oc3c2Cl)OC1(C)C (configuration not stated)	–	–	–	–	–	·	·
CCN(CC)C(=O)c1ccc(NC(=O)CNC(C)c2cccc3ccccc23)cc1 (configuration not stated)	–	·	·	·	–	·	·
CC(=O)O[C@@]12CO[C@@H]1C[C@H](OC1OCC(O)C(O)C1O)[C@@]1(C)C(=O)[C@H](O)C3=C(C)[C@@H](OC(=O)[C@H](O)[C@@H](NC(=O)c4ccccc4)c4ccccc4)C[C@@](O)([C@@H](OC(=O)c4ccccc4)C12)C3(C)C (some centres not stated)	57	·	·	·	–	·	46
COc1cccc(OCc2cc(C(=O)N3C[C@H]4C[C@@H](C3)c3cccc(=O)n3C4)no2)c1	–	·	·	·	–	·	·
CCOc1ccccc1CN1C2CCC1CC(c1ccc(C)cc1)C2 (configuration not stated)	–	·	·	·	–	·	·
CC/C(=C\C=C\[C@@H]1C=C[C@@H]2CCC[C@H]2[C@@H]1C(=O)c1ccc[nH]1)[C@@H]1O[C@@H]([C@@H](C)C(=O)O)CC[C@@H]1C	39	–	55	31	–	–	33
CN1C2CCC1/C(=C/c1ccccn1)C(=O)/C2=C\c1ccccn1	59	?	100	103	–	–	95
O=c1[nH]c(CN2CC=C(c3ccccc3)CC2)nc2scc(-c3ccccc3)c12	–	–	–	–	–	·	·
Cc1nc2ccccc2c(=O)n1-c1ccc(Br)cn1	22	–	25	51	–	·	–
CC(=NCCN1CCOCC1)c1c(O)n(C2CCCCC2)c(=O)[nH]c1=O	–	–	–	–	–	–	·
Cc1ccnc(-n2c(C)nc3ccccc3c2=O)c1	–	–	–	–	–	–	·
Cc1cccc(-n2c(O)c(/C=C3/C(c4ccccc4)=Nc4ccccc43)c(=O)[nH]c2=O)c1	70	52	82	74	–	·	58
Cc1ccccc1-n1c(/C=C/c2ccccn2)nc2ccccc2c1=O	–	–	–	–	–	·	·
Cc1ccc(-c2cc(-c3ccc(C)cc3)[n+](C)o2)cc1	25	·	91	73	–	–	23
Cc1c2ccncc2c(C)c2c1[nH]c1ccccc12	49	–	84	74	–	–	49
CCN1CCC(NCC2CCCCC2)CC1	–	·	·	·	–	·	·
O=P(O)(Oc1ccccc1)OC(c1ccccc1)C(F)(F)C(F)(F)F (configuration not stated)	–	–	–	–	–	–	·
CCC(C)C(=O)N[C@@H](c1ccccc1)[C@@H](O)C(=O)O[C@H]1C[C@@]2(O)[C@@H](OC(=O)c3ccccc3)C3[C@](C)(C(=O)[C@H](OC(C)=O)C(=C1C)C2(C)C)[C@@H](O)C[C@H]1OC[C@@]31OC(C)=O (some centres not stated)	92	·	·	·	–	·	81
C[C@]12CCC3[C@@H](CCC4=CC(=O)CC[C@@]43CO)C1CCC2=O (some centres not stated)	–	·	·	·	–	·	·
O=[N+]([O-])NC1=NCCN1Cc1ccc(Cl)nc1	48	·	·	·	–	·	–
c1ccc(-c2cc(-c3ccccc3)[n+](-c3ccccc3)c(-c3ccccc3)c2)cc1	47	–	99	97	–	·	47
CCCCCC(=O)N[C@@H](c1ccccc1)[C@@H](O)C(=O)O[C@H]1C[C@@]2(O)[C@@H](OC(=O)c3ccccc3)C3[C@](C)(C(=O)[C@H](O)C(=C1C)C2(C)C)[C@@H](OC1OCC(O)C(O)C1O)C[C@H]1OC[C@@]31OC(C)=O (some centres not stated)	68	·	·	·	–	·	54
Cc1cccc(-n2c(O)c(/C=C/C=Nc3ccccc3)c(=O)[nH]c2=O)c1	–	–	–	–	–	–	·
SMILES	IEC-6 tox	bCat nuc transl	Ba/F3 V617F tox	BaF3 tox	KLF5 inhibitor	MT stabilizer	IEC-6 cytotox cf
CC/C=C/CC(=O)N[C@@H](c1ccccc1)[C@@H](O)C(=O)O[C@H]1C[C@@]2(O)[C@@H](OC(=O)c3ccccc3)C3[C@](C)(C(=O)[C@H](OC(C)=O)C(=C1C)C2(C)C)[C@@H](O)C[C@H]1OC[C@@]31OC(C)=O (some centres not stated)	92	·	·	·	–	·	86
COc1ccc2[nH]c(C)c(CCNCc3cc(OC)c(OC)c(OC)c3)c2c1	–	–	–	–	–	–	·
COc1ccc(C2=CC(c3ccc(OC)c(OC)c3)c3c(c4ccccc4oc3=O)O2)cc1OC (configuration not stated)	28	100	–	–	–	·	–
COC(=O)C[C@]1(C(=O)OC)CN(C#N)N(c2ccc(Cl)cc2)C12c1ccccc1-c1ccccc12	101	–	98	97	–	–	93
C=CCn1c(O)c(C(C)=NCc2cc(OC)cc(OC)c2)c(=O)[nH]c1=O	28	–	45	28	–	–	34
C[C@@]1(CO)[C@H](O)CC[C@@]2(C)[C@H]1CC[C@H]1C[C@@H]3C[C@@]12CC[C@]3(O)CO	87	–	99	91	–	–	80
C=CCn1c(O)c(C(C)=NCc2cccnc2)c(=O)[nH]c1=O	–	–	–	–	–	–	·
COc1ccc(CNCCc2c(C)[nH]c3ccc(OC(F)(F)F)cc23)c(OC)c1	38	·	·	·	–	·	22
O=CC(Br)P(=O)(N1CCOCC1)N1CCOCC1 (configuration not stated)	–	–	–	–	–	·	·

Screening results as filed in PubChem.
